Source: PubChem BioAssay (Sanford-Burnham Center for Chemical Genomics)
Hits are enriched below; roughly 2.4% of the tested compounds scored in any of these assays.
Scp-1 inhibitor: Scp-1 (human) phosphatase inhibition. Q9GZU7. Recombinant Scp1, phosphopeptide, malachite green phosphate absorbance. inhibition, % at 20 µM. 340,000 compounds, 0.88% hits. AID 493091;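 active means inhibition above about 50% at 20 µM, limit read from the data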
Target sequence (Q9GZU7 76-261 limits assumed): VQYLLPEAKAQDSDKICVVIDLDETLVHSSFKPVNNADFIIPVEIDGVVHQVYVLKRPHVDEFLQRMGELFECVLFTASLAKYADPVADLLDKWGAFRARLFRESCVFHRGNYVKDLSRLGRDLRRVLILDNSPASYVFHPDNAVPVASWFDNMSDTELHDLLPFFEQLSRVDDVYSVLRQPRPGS
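Assay system: SCP-1 catalytic fragment, aa 76-261 | Buffer or medium: Tris acetate buffer pH 5.5 with MgCl2 and Tween-20 | Compound: One concentration, 20 µM, with 1.0% DMSO | Also added: Phospho 17-mer peptide substrate | Signal: Absorbance at 630 nm | Incubation: 45 min enzyme reaction at room temperature | Measure: % inhibition of SCP-1 phosphate liberation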
SUMO1 PPI mod: SUMO1-SIM interaction modulation; P63165; SUMO1 binding to a labelled peptide, TR-FRET, 1 h; inhibition, % at 20 µM; 360,000 compounds, 0.33% hits; AID 602429; in the data active means inhibition above about 37%
Target sequence (P63165 whole entry, looked up): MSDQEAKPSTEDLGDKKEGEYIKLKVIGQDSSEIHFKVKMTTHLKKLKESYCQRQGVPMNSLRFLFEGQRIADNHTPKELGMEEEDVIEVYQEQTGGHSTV
LMPTP block: blocks human LMPTP phosphatase; P24666; recombinant LMPTP-A, OMFP fluorogenic substrate, fluorescence intensity; inhibition, % at 20 µM; 360,000 compounds, 0.22% hits; AID 651560;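 active means compounds that cut the enzyme signal by at least half of the control window in the single-dose screen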
Target sequence (P24666 whole entry, looked up): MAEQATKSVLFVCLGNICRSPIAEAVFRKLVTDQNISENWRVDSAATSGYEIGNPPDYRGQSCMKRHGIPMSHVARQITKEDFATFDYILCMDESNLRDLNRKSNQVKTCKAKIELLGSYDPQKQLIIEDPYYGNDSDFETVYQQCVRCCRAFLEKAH
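Buffer or medium: Bis-Tris pH 6.0, DTT, detergent; Assay system: LMPTP-A enzyme; Quantity: 0.625 nM enzyme; Detection: endpoint fluorescence intensity; Times: 50 min dark incubation at room temperature; Controls: substrate-only low control, DMSO enzyme-plus-substrate high control; Doses: single 20 µM dose; Read-out: percent inhibition versus substrate-only and uninhibited controls; Reagent: 400 µM OMFP.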
NadD block: NadD (S. aureus) enzyme inhibition; purified NadD enzyme, colorimetric absorbance read-out; 360,000 compounds, 0.78% hits; inhibition, % at 20 µM; in the data active means inhibition above about 26%
DNMT1 inh: inhibitors of human DNMT1; P26358; DNMT1 molecular beacon, Hinp1I cleavage, fluorescence; inhibition (reported as % activation of signal), % at 10 µM; 360,000 compounds, 0.83% hits; in the data active means inhibition above about 50%
STEP inh: STEP (human) phosphatase inhibition; 360,000 compounds, 0.25% hits; inhibition, % at 20 µM; P54829; recombinant STEP, OMFP fluorogenic substrate, fluorescence;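 active means inhibition at 20 µM, scaled per plate between control wells, above about 37%, limit read from the data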
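System: STEP (striatal-enriched tyrosine phosphatase) enzyme, cell-free; medium: Bis-Tris pH 6.0 buffer with DTT, detergent; dosing: 20 µM, 1% DMSO; times: reaction 20 min, ambient temperature; detection: fluorescence, 480/540 nm; read-out basis: normalized % inhibition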
STEP conf: confirmation of human STEP phosphatase inhibitors; 520 compounds, 32% hits; AID 623866; inhibition, % at 20 µM; shares compounds with STEP inh; recombinant STEP, OMFP fluorogenic substrate, fluorescence; call rule not given here
A number is an active result; . = inactive; / = not tested or not shown.

SMILES | Scp-1 inhibitor | SUMO1 PPI mod | LMPTP block | NadD block | DNMT1 inh | STEP inh | STEP conf
O=C(N/N=C/c1cccnc1)c1ccc(NC(=O)c2ccc(Cl)cc2)cc1 | . | . | . | . | . | 53.3 | .
CN(C)CCCN(C(=O)c1ccc(S(=O)(=O)N2CCc3ccccc32)cc1)c1nc2ccc(F)cc2s1 | . | . | . | . | . | . | /
O=c1[nH]c(C2CCN(S(=O)(=O)c3ccccc3)CC2)nc2c1nnn2Cc1c(F)cccc1Cl | . | . | . | . | . | . | /
S=c1[nH]nc(-c2ccco2)n1/N=C/C(Cl)=C/c1ccccc1 | . | . | . | . | . | . | /
CC1=C(C(=O)OC(C)C)[C@@H](c2ccc(C)o2)NC(=O)N1 | . | . | . | . | . | 120 | .
CC(=O)NC(Cc1c[nH]c2ccccc12)C(=O)NCc1ccco1 (stereo unspecified) | . | . | . | . | . | . | /
COc1ccc(S(=O)(=O)Nc2noc3ccccc23)cc1 | . | . | . | . | . | 84.4 | .
COc1ccc(NS(=O)(=O)c2cc3c(cc2C)N(C(C)=O)CCO3)cc1OC | . | . | . | . | . | . | /
CCC(Oc1ccc(F)cc1)C(=O)N1CCCCCCC1 (stereo unspecified) | . | . | . | . | . | . | /
CCc1ccc(O)c(N=Cc2ccccc2O)c1 | . | . | . | . | . | . | /
COc1cc2c(cc1NC(=O)C(C)OC(=O)C1CC(=O)N(Cc3ccco3)C1)oc1ccccc12 (stereo unspecified) | . | . | . | . | . | . | /
O=c1c2[nH]c3ccccc3c2ncn1CCN1CCCCC1 | . | . | . | . | . | . | /
O=C1NN=C(c2ccc(Cl)cc2)CC1c1c[nH]c2ccccc12 (stereo unspecified) | . | . | . | . | . | . | /
CCC(C(=O)NCCc1ccc(C)cc1)n1nc(C)c2c(C)n(-c3ccccc3)nc2c1=O (stereo unspecified) | . | . | . | . | . | . | /
c1nc(N2CCC3(CC2)OCCO3)c2[nH]cnc2n1 | . | . | . | . | . | . | /
CCN(CC)C(=O)c1ccccc1NC(=O)c1ccccc1SC | . | . | . | . | . | 42.8 | .
COc1ccc(NC(=S)N2CCC(N(C)CC3CCCO3)CC2)cc1Cl (stereo unspecified) | . | . | . | . | . | 49.8 | 42.2
O=C(NCCCNC(=O)c1cnccn1)c1ccc(Br)cc1 | . | . | . | . | . | 59.4 | .
CCCNC(=O)c1cn(CC)c2cc(N3CCN(C(=O)c4ccco4)CC3)c(F)cc2c1=O | . | . | . | . | . | . | /
CCc1cccc(C)c1NC(=S)N(CCCN1CCOCC1)Cc1cccnc1 | . | . | . | . | . | 41.0 | .
Cc1cc(Cl)ccc1NC(=S)N(CCCN1CCOCC1)Cc1cccs1 | . | . | . | . | . | 57.2 | .
COc1ccc(N2C(=O)CSC23C(=O)Nc2ccccc23)cc1OC (stereo unspecified) | . | . | . | . | . | 47.7 | .
Cc1cc2c(c(=O)n1CC1CCCO1)C(c1ccco1)C(C#N)=C(N)O2 (stereo unspecified) | . | . | . | . | . | . | /
CCCCCCCCN1[C@@H](CC(=O)OCC)c2cc(C(F)(F)F)ccc2S1(=O)=O | . | . | . | . | . | . | /
S=c1[nH]nc(-c2cccnc2)n1/N=C/c1ccccc1 | . | . | . | . | . | 49.3 | .
SMILES | Scp-1 inhibitor | SUMO1 PPI mod | LMPTP block | NadD block | DNMT1 inh | STEP inh | STEP conf
COc1cc2c(cc1OC)/C(=C/C(=O)c1cccc([N+](=O)[O-])c1)NCC2 | . | . | . | . | . | . | /
CCN(CC)S(=O)(=O)c1ccc2oc(C(=O)NCc3ccc(C)cc3)c(C)c2c1 | . | . | . | . | . | 60.7 | .
CCCn1c(SCC(=O)c2c(C)[nH]c(C)c2C(=O)OCC)nc2ccccc21 | . | . | . | . | . | 59.0 | .
Cc1ccc(C(=O)OCc2nc3ccsc3c(=O)[nH]2)o1 | . | . | . | . | . | . | /
CCCN(CC(=O)Nc1cc(C)on1)CC(=O)Nc1ccc(F)c(F)c1F | . | . | . | . | . | . | /
Cc1c(NS(=O)(=O)c2cccc(C(=O)NCc3ccccc3Cl)c2)c(=O)n(-c2ccccc2)n1C | . | . | . | . | . | . | /
O=C(O)c1ccc(/C=N/Nc2nc3ccccc3[nH]2)cc1 | . | . | . | . | . | 48.6 | .
CCOc1cc(NC(=O)C2CC2)c(OCC)cc1NC(=O)CCn1nnc2ccccc21 | . | . | . | . | . | 62.8 | .
CCCCNc1nc2c(S(=O)(=O)c3ccccc3)nnn2c2ccccc12 | . | . | . | . | . | . | /
CN1CCN(Cc2nc3ccccc3c(=O)n2Cc2nc(-c3cccc([N+](=O)[O-])c3)cs2)CC1 | . | . | . | . | . | 43 | .
COc1ccc(Cn2c(N)c(C#N)c3nc4ccccc4nc32)cc1 | . | . | . | . | . | . | /
CN1CCN(C(=S)C(=O)Nc2ccc(Br)cc2)CC1 | . | . | . | . | . | 94 | 77
O=C(O)c1ccc(NC(=S)NC(=O)c2ccc(-c3ccc(Br)cc3)o2)cc1 | . | 86.2 | 79.8 | . | . | 97.0 | .
NS(=O)(=O)c1ccccc1 | . | . | . | . | . | 67.8 | 46.9
COc1ccc(NC(=S)NC2CCCCCC2)c(OC)c1 | . | . | . | . | . | . | /
C/C(=N\Nc1cc(-c2ccccc2)nc(-c2ccc(Br)cc2)n1)c1cccc(N)c1 | . | . | . | . | . | . | /
CCOC(=O)Cn1nc(C)n(-c2ccccc2)c1=O | . | . | . | . | . | . | /
O=C1CSc2cc(Cl)ccc2N1 | . | . | . | . | . | 37.4 | .
CCOc1ccccc1-c1noc(CCC(=O)NC2CCCCC2)n1 | . | . | . | . | . | 91.8 | .
COC(=O)c1ccc(COC(=O)CCc2nc(-c3ccccc3)c(-c3ccccc3)o2)cc1 | . | . | . | . | . | 37.6 | .
O=c1[nH]c(C2CCN(S(=O)(=O)c3ccccc3F)CC2)nc2c1nnn2Cc1ccc2c(c1)OCCO2 | . | . | . | . | . | . | /
N#C/C(=C/c1ccc(-c2ccccc2[N+](=O)[O-])o1)C(N)=O | . | . | . | . | . | . | /
C/C(CC(=O)Nc1ccc2c(c1)OCCO2)=N\NC(=O)COc1ccccc1C | . | . | . | . | . | 50 | .
Cc1ccc(-c2nc(CS(=O)CC(=O)NCc3ccccn3)c(C)o2)cc1 (stereo unspecified) | . | . | . | . | . | . | /
COc1ccc(N2CCN(C(c3cccs3)C(C)NC(=O)C(=O)N3CCCC3)CC2)cc1 (stereo unspecified) | . | . | . | . | . | 60 | .
CC1(C)CC(=O)C=C(NNC(=O)c2ccc(N)cc2)C1 | . | . | . | . | . | 120 | .
CCOc1ccccc1C(=O)Nc1ccccc1-c1ccccc1 | . | . | . | . | . | . | /
